PglD inh: blocks C. jejuni PglD acetyltransferase activity | inhibition, % at 12.5 µM | 360,000 compounds, 0.098% hits | AID 602405 | purified PglD enzyme, DTNB colorimetric CoA detection; in the data active = inhibition above about 16%, passing the limit was not always enough; inconclusive = no clear call, values can overlap the other calls
rRNA inh HTS: inhibits bacterial ribosomal RNA function over humanized ribosomes. GFP signal change (wild-type ribosome), % (no concentration beside the values). E. coli WT GFP vs humanized-ribosome RFP mutants, fluorescence, 24 h; active compounds read low; DMSO median 0, no signal -100. 350,000 compounds, 1.6% hits;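 active = significant combined selectivity score with lowered wild-type GFP, culture density cut under 30%, mutant RFP and density less affected; inactive = any of these conditions unmet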
RAD52 anneal inh: inhibitors of human RAD52 DNA annealing | recombinant RAD52 DNA annealing, FRET fluorescence | inhibition, % at 18.7 µM | 360,000 compounds, 0.46% hits;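 active = every replicate showing at least 50% inhibition; inconclusive = mean inhibition at least 50% but not in every replicate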
RAD54 inh: blocks human RAD54 Holliday junction branch migration. Q92698. FAM/BHQ fluorescence. inhibition, % at 10.4 µM. 360,000 compounds, 0.14% hits. AID 602329;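 active = mean normalized replicate activity at least 40 and at least half of replicates scoring 40 or more; inconclusive = only one of the two criteria met; inactive = mean below 40 and under half of replicates reaching 40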;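 also: 0% = median of neutral control wells and 100% = median of positive control wells; inhibitors cause a drop in the FAM fluorescence signal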
Target sequence (Q92698 whole entry, looked up): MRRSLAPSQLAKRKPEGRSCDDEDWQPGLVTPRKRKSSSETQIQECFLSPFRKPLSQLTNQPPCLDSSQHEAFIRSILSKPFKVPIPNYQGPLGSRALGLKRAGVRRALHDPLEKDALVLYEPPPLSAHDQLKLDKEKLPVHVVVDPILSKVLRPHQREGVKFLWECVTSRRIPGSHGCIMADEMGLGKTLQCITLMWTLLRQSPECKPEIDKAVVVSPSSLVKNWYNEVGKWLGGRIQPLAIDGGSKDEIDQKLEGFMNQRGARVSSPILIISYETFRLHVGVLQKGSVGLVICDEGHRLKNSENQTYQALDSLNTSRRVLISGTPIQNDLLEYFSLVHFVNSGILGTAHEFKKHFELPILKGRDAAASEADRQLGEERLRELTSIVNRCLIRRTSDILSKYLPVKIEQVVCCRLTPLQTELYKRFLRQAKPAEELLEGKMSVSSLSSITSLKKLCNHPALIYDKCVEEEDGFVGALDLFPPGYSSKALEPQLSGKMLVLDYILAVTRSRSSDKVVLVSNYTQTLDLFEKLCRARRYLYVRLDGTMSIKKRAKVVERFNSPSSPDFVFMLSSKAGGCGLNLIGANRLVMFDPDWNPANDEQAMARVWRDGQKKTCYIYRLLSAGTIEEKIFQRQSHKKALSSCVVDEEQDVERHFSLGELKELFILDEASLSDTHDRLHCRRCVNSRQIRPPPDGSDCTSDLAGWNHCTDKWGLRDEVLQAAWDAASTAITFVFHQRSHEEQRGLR
Cneo AK release: causes C. neoformans cell lysis; adenylate kinase release luminescence, 4 h; normalised: neutral wells 0, clomiphene wells 100; AID 651654; lysis activity, % at 15 µM; 360,000 compounds, 0.2% hits;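 active = mean lysis activity across replicates of at least 80%, whatever share of replicates individually reach that level; inactive = mean lysis activity below 80%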
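Schedule: static 4 h at 37 °C with compound, 1 h detection; system: C. neoformans cells; benchmarks: Clomiphene as positive control; buffer or medium: fresh YPD medium; measure: luminescence rise reflecting yeast cell lysis; measured by: luminescent adenylate kinase detection reagent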
HepG2 tox: cytotoxic compounds in HepG2 cells. 30 tested, under 10 active. AID 743480. activity change, negative = cytotoxicity, unspecified at 26 µM. HepG2 viability, ATP luminescence, 72 h. shares compounds with rRNA inh HTS;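 active = compounds whose fitted half-maximal signal-loss concentration is at most twice their highest valid dose; inconclusive = flat curve with 30 to 70% signal loss, or poor fit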
AID977621: wild-type E. coli growth inhibition versus H69 humanized strain – H69 mutant RFP, wild-type GFP, cherry-pick, dose response; fluorescence, 24 h; 1,900 tested, under 10 active; AID 977621; activity change, negative = inhibition at 50 µM; shares compounds with rRNA inh HTS;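 active = Wild-type ribosome reporter drop at least double the humanized mutant ribosome reporter drop, growth loss under a set limit; inconclusive = no clear call, values can overlap the other calls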;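 also: wild-type GFP and H69 mutant RFP strains grown together 50/50 in each well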
AID977628: E. coli growth inhibition, wild-type GFP versus h24 humanized RFP strain, dose response, h24 mutant RFP vs wild-type GFP, cherry-pick | shares compounds with rRNA inh HTS | E. coli WT GFP strain growth, fluorescence, 24 h | activity change, negative = inhibition at 50 µM | 1,900 tested, under 10 active;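 active = compound lowering the normal-ribosome reporter at least twice as much as the humanized-ribosome reporter, growth loss under a set limit; inconclusive = no clear call, values can overlap the other calls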;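 also: wild-type GFP and h24 humanized RFP strains co-cultured 1 to 1 per well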
* marks the source's active call; other numbers are inactive results; u = inconclusive; x = no result shown. This is a sample that favours compounds with a hit; in the whole collection about 1.9% have one here.

SMILES | PglD inh | rRNA inh HTS | RAD52 anneal inh | RAD54 inh | Cneo AK release | AID977621 | AID977628 | others
Cc1ccc(NC(=O)C[n+]2cc(-c3ccccc3)n3c2CCC3)cc1 | -1.5 | -40.5* | -12.6 | 10.7 | 3.8 | 4.94 | u
COc1ccc(-c2csc(NC3OC(=O)c4c3ccc(OC)c4OC)n2)cc1OC (stereo not given) | -0.3 | x | -10.4 | 17.8 | 2.0 | x | x
O=C1CCCN1c1ccc([N+](=O)[O-])cc1 | -1.1 | -4.0* | -7.6 | 7.8 | -1.6 | u | u
O=C(NC1CCCC(C(F)(F)F)C1)c1ccc([N+](=O)[O-])o1 (stereo not given) | 8.7 | -23.7* | -6.3 | 5.5 | 0.0 | x | u
OC(c1ccccc1)C1CN(Cc2ccccc2)CCC1(O)c1ccccc1 (stereo not given) | 4.5 | 1.7 | -5.9 | 1.6 | 2.1 | x | x
Nc1[nH]c(C(=O)c2ccccc2)c(-c2ccc3c(c2)OCO3)c1C(=O)NCCc1c[nH]c2ccccc12 | x | -14.8* | 6.5 | x | x | u | x
Nc1[nH]c(C(=O)c2ccccc2)c(-c2ccc(Cl)cc2)c1C(=O)NCCc1c[nH]c2ccccc12 | x | -18.6* | -10.0 | x | x | -12.5 | x
Cc1ccn2cc(-c3cccc(NC(=O)c4cccs4)c3)nc2c1 | x | -35.9* | -15.7 | x | x | -5.42 | -13.3
COC(=O)c1ccc(OCC(=O)c2ccccc2OC)cc1 | 2.9 | -23.4* | -4.7 | 5.0 | -0.9 | 3.19 | -7.02
O=S(=O)(Cc1ccc(Cl)cc1)N1CCN(Cc2ccc3c(c2)OCO3)CC1 | 2.9 | -20.0* | -9.7 | 1.4 | 0.2 | -10.3 | u
CN(Cc1ccc(Cl)s1)C(=O)CNC(=O)CNC(=O)c1ccc(Cl)cc1Cl | x | -26.8* | -16.5 | -4.3 | 0.3 | x | -5.23
O=C1c2ccccc2NC(c2cccc(F)c2)N1Cc1ccco1 (stereo not given) | -6.5 | -33.0* | -15.5 | -5.1 | -3.3 | -4.18 | -3.12
CC(=O)c1ccc(NC(=O)c2ccc(S(=O)(=O)N3CCCC3)cc2)cc1 | -5.8 | x | x | -3.2 | -3.5 | x | x
N#CC1CN(Cc2ccccc2)CN(Cc2ccccc2)C1 | x | -26.9* | -6.6 | x | x | x | u
Cc1cccc(-c2ccc([C@@H]3[C@@H](CO)N4CCCCN(S(=O)(=O)c5ccccc5C)C[C@H]34)cc2)c1 | -1.5 | -30.2 | -81.3 | 6.7 | 0.2 | -4.98 | -4.32
Cc1ccc(C)c(NC(=O)CSc2nc3nc(-c4cccs4)cc(C(F)(F)F)c3c(=O)[nH]2)c1 | -4.0 | -19.9* | -25.3 | 11.0 | -8.5 | x | u | HepG2 tox=4.1
COc1ccccc1CC(=O)Nc1cc2oc3ccccc3c2cc1OC | -4.9 | x | x | 6.1 | -1.1 | x | x
Cc1ccc2c(c1)C(c1ccc(O)cc1)(c1ccc(O)cc1)C(=O)N2C | x | 1.9 | -7.5 | x | x | x | x
Nc1c2c(nc3ccc(Br)cc13)N(c1ccccc1)CC2 | -0.2 | x | x | -1.0 | 0.0 | x | x
CC(C)c1cc(C(N)=O)c(NC(=O)C2CCC2)s1 | x | -23.6* | -2.0 | x | x | u | x
O=C(COC(=O)C1CC2C=CC1C2)NCCc1ccccc1 (stereo not given) | -243.3 | -21.1* | -16.4 | -7.8 | -3.2 | -20.1 | -8.43
CCCCOCC1CN(CCCC)S(=O)(=O)c2c(F)cccc2O1 (stereo not given) | x | -22.1 | -1.2 | x | x | x | x
CC(c1ccc(F)cc1)n1c(-c2ccc3ccccc3n2)n[nH]c1=S (stereo not given) | -1.8 | -32.1* | -5.8 | -5.9 | 32.1 | -4.68 | x
CC(CCc1ccccc1)NC(=O)CCC(=O)N1CCC(C(=O)O)CC1 (stereo not given) | -3.4 | 14.2 | -3.1 | 6.4 | 6.4 | x | x
COc1ccc2[nH]c3c(=O)n(CCCCC(=O)NCCC(C)C)c(=S)[nH]c3c2c1 | x | -24.9* | -8.0 | x | x | x | x | HepG2 tox=11
SMILES | PglD inh | rRNA inh HTS | RAD52 anneal inh | RAD54 inh | Cneo AK release | AID977621 | AID977628 | others
O=C(N[C@@H]1CC[C@H](CCn2cc(-c3ccc(F)cc3)nn2)O[C@@H]1CO)c1cnccn1 | 0.1 | -0.1 | -3.1 | 1.8 | -3.3 | x | x
CC[C@@H]1CC=CC[C@@H](C)Oc2ccccc2C(=O)N(C)[C@@H](C)C(=O)N1 (mixture of isomers) | x | 2.2 | x | x | x | x | x
CO[C@H]1CN(C)C(=O)c2cc(NS(=O)(=O)c3ccc(Oc4ccccc4)cc3)ccc2OC[C@H](C)NC[C@H]1C | 6.3 | 1.1 | 15.9 | 10.4 | -0.7 | x | x
CN(C(=O)c1cccc(NC(=O)Cc2cccc(NC(=O)C3CCN(C(=O)CCc4ccccc4)CC3)c2)c1)C1CC1 | -1.7 | -37.9* | -9.5 | -13.6 | 1.4 | x | u
C[C@@H]1CN([C@@H](C)CO)C(=O)c2cccc(NC(=O)NC3CCCCC3)c2O[C@@H]1CN(C)S(=O)(=O)c1ccc(F)cc1 | 3.1 | -3.5 | -10.4 | -2.0 | -4.9 | x | x
CN1CCN(C(=O)C[C@H]2C[C@H]3c4cc(NC(=O)C5CCOCC5)ccc4O[C@H]3[C@H](CO)O2)CC1 | 1.1 | 2.2 | 4.3 | -5.5 | -14.3 | x | x
C[C@H]1CCCCO[C@@H](CN(C)C(=O)c2ccccc2)[C@@H](C)CN([C@@H](C)CO)C(=O)c2cc(NC(=O)CCC(F)(F)F)ccc2O1 | 0.4 | 0.9 | 10.2 | -0.2 | -0.1 | x | x
CCN(C[C@@H]1[C@H](c2ccccc2)[C@@H](CO)N1C(C)=O)C(=O)c1ccccn1 | 1.6 | 2.2 | 10.4 | 6.2 | 38.3 | x | x
CC(=O)Nc1ccc(S(=O)(=O)Nc2cccc(-c3nc4cc(C)ccc4o3)c2)cc1 | 6.6 | -17.5* | -7.7 | 13.5 | 0.1 | -3.93 | x
O=C(C[C@H]1C[C@@H]2c3cc(NS(=O)(=O)c4ccc(F)cc4)ccc3O[C@@H]2[C@H](CO)O1)NC1CCCCC1 | 1.9 | -4.6 | 18.4 | -1.4 | -3.4 | x | x
O=C(CSc1c2c(nc3ccc(Cl)cc13)CCCC2)NCCCN1CCOCC1 | 0.4 | x | x | -3.9 | 1.1 | x | x
CN1c2ccc(C#Cc3cccnc3)cc2[C@H]2[C@H](CCN2C(=O)C2CCCCC2)[C@H]1CO | 3.1 | -1.0 | -55.9 | -6.2 | 2.5 | x | x
O=C1C[C@@H](c2ccccc2)C(=O)N[C@@H](c2ccccc2)C/C=C\C[C@@H](c2ccccc2)N1 | x | -2.8 | x | x | x | x | x
CC(=O)N(C)C[C@H]1Oc2c(N)cccc2C(=O)N(C)C[C@@H]1C | x | 2.5 | x | x | x | x | x
COc1ccc(NC(=O)CN(c2ccccc2OC)S(=O)(=O)c2cccs2)cc1Cl | 0.2 | -17.0* | -15.9 | -2.5 | 4.2 | -11.1 | x
COc1cc(C(=O)NCCN2C(=O)S/C(=C\c3cccs3)C2=O)cc(OC)c1OC | 1.0 | -0.8 | -27.2 | -9.5 | -3.2 | x | x
O=C(Nc1ccc(Cl)c(Cl)c1)N[C@@H]1CC[C@@H](CCn2cc(C3CCCCC3)nn2)O[C@H]1CO | 0.0 | -42.2* | 14.1 | 0.1 | -0.6 | u | u

High-throughput results: PubChem, Broad Institute
